The text below walks through data of ChEMBL document CHEMBL1136843, “N-Benzyl-1-heteroaryl-3-(trifluoromethyl)-1H-pyrazole-5-carboxamides as inhibitors of co-activator associated arginine methyltransferase 1 (CARM1)” (Bioorg Med Chem Lett, 2009).

In general, IC50 refers to the midpoint of a concentration-inhibition curve.

Calls of active or inactive are those of the source. The rule behind the calls is not given here.

The target of assay [1] is T1, Histone-arginine methyltransferase CARM1 (Mus musculus, UniProt Q9WVG6).
T1 sequence (Q9WVG6 whole entry): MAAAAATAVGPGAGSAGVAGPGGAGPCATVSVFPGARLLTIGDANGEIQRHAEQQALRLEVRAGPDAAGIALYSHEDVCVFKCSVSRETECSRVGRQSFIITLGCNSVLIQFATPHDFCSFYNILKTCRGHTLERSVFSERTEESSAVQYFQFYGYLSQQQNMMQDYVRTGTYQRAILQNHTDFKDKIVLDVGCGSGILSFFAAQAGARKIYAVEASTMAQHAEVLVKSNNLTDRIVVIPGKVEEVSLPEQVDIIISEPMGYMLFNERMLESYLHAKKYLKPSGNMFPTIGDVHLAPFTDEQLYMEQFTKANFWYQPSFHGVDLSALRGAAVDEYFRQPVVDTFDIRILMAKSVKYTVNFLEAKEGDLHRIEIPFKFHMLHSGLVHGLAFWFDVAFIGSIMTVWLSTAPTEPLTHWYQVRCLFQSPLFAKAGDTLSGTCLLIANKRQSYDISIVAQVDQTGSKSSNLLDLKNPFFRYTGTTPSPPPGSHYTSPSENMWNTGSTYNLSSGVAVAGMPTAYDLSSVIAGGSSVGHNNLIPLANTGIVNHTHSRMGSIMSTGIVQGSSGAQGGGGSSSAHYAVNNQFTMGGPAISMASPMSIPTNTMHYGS
Kind of assay: Inhibition of mouse recombinant his-tagged CARM1 expressed in Sf9 cells by histone methyltransferase assay. Summed up: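 Recombinant CARM1 diluted in Tris–HCl pH 9 and pre-incubated with compound for 10 min at rt. Histone H3 substrate plus SAM containing 20% [3H]SAM then added and incubated 15 min at 30 °C. Reaction quenched with SAH, spotted onto P30 filtermat with wax scintillant, and incorporated radioactivity counted.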

The test system of the next assay is T47D. In words: Growth inhibition of human estrogen-dependent T47D cells after 72 hrs. In kind it is functional, cell-based. The method in brief: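 T47D breast ductal carcinoma cells stimulated with estradiol and counted after 72 h; tamoxifen as positive control.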
In the next assay the test system is DU-145. In words: Cytotoxicity against human DU145 cells by MTT assay. Type of assay: functional, cell-based. Summed up:
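DU145 prostate carcinoma cell growth measured by MTT proliferation assay; HDAC inhibitor MS-275 as positive control.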
(In general: Tetrazolium assays rely on reduction of a dye to a coloured formazan, in cell work by metabolically active cells.)

For the next assay, the target named is T2, Androgen receptor (Homo sapiens, UniProt P10275).
T2 sequence (P10275 whole entry): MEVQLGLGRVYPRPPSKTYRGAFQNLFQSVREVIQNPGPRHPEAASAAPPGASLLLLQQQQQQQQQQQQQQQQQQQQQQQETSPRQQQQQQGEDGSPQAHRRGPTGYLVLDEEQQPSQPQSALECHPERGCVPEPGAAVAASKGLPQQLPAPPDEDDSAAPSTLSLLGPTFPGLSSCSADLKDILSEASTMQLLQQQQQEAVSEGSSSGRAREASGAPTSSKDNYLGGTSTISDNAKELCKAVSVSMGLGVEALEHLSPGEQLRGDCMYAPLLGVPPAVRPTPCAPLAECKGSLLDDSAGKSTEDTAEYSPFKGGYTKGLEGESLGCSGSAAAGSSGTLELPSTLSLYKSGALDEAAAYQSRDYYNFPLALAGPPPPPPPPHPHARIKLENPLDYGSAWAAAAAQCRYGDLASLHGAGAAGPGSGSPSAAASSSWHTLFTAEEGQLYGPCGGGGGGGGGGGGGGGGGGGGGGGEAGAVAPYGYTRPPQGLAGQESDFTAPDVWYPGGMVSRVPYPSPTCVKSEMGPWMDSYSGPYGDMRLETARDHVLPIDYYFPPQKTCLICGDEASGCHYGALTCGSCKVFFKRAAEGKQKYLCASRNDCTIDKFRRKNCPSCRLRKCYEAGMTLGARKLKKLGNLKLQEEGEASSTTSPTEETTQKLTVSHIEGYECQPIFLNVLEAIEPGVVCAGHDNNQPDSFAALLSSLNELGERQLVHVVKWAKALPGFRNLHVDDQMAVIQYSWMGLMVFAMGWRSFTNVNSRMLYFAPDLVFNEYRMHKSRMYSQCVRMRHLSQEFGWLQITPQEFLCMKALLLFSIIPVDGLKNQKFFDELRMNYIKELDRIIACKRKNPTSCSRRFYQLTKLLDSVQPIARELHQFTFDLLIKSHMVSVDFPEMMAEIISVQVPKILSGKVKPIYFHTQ
Kind of assay: Antiandrogenic activity in human MDA-MB-453 cells expressing androgen receptor assessed as inhibition of DHT-induced androgen-dependent transcription by luciferase reporter gene assay. In kind it is cell-based. Background: A reporter such as luciferase makes a cellular process visible.

A further assay has as its target T3, Estrogen receptor (Homo sapiens, UniProt P03372).
T3 sequence (P03372 whole entry): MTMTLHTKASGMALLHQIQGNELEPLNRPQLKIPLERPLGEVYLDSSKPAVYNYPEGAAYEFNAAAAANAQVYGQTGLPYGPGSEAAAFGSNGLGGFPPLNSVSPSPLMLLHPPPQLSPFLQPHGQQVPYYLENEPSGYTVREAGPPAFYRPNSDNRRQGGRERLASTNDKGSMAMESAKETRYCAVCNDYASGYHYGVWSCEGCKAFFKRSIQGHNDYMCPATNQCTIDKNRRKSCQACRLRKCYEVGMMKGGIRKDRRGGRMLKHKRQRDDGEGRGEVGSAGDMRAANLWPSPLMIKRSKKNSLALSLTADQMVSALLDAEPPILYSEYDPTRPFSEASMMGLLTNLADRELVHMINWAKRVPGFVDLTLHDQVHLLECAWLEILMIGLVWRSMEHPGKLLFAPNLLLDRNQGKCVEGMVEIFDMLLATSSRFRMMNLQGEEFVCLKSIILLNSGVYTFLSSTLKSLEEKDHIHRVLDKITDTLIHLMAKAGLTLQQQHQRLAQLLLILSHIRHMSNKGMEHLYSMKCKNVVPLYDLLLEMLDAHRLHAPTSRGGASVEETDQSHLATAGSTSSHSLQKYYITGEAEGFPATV
Kind of assay: Antiestrogenic activity in human T47D cells expressing estrogen receptor assessed as estrogen-dependent transcription by luciferase reporter gene assay. In kind it is cell-based.

Assay [2] has as its target T4, Histone-lysine N-methyltransferase SETD7 (Homo sapiens, UniProt Q8WTS6).
T4 sequence (Q8WTS6 whole entry): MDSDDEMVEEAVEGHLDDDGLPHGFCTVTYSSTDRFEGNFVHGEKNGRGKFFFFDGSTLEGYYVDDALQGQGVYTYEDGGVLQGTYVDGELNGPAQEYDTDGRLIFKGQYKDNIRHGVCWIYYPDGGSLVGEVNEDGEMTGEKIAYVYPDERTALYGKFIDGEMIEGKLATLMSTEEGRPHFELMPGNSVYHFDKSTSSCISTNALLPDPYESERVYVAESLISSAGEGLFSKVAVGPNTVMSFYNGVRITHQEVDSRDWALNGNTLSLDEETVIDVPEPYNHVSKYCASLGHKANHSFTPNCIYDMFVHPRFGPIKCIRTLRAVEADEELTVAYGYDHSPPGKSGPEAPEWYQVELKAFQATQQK
Kind of assay: Inhibition of Set7/9 lysine methyltransferase.

The target of assay [3] is T5, Histone-arginine methyltransferase CARM1 (Mus musculus) (UniProt Q9WVG6).
T5 sequence (whole entry): T1 sequence (Q9WVG6 whole entry)
In words: Inhibition of mouse recombinant CARM1 assessed as inhibition of histone H3 methylation at 5 uM after 48 hrs by cell based assay. Summed up:
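Cell-based readout of histone H3 arginine 26 methylation, a CARM1 target site, in two different cell lines treated with compound up to […] for 48 h.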

For assay [4], the target named is Protein arginine N-methyltransferase 1 (Homo sapiens, UniProt Q99873). In words: Inhibition of PRMT1.
Sequence of Protein arginine N-methyltransferase 1 (Q99873 whole entry): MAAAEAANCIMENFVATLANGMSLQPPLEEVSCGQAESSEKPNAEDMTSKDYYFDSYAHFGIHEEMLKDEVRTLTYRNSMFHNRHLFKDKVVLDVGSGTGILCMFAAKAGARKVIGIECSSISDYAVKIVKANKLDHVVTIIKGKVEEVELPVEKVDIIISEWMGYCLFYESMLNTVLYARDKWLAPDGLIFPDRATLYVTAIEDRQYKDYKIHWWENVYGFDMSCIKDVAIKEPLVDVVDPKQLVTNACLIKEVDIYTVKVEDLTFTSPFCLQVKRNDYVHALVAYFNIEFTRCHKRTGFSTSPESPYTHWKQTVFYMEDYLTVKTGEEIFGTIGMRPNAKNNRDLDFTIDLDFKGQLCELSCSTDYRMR

For the molecule `COc1ccccc1CNC(=O)c1cc(C(F)(F)F)nn1-c1nc(CNC(=O)[C@H](C)N)cs1`, the IC50 in assay [1] was 2200 nM. Regarding `CC(C)Oc1ccccc1CNC(=O)c1cc(C(F)(F)F)nn1-c1ccc(CNC(=O)[C@H](C)N)s1`, in assay [1], the 50% inhibitory concentration (IC50) was 2920 nM.

Take `C[C@H](N)C(=O)NCc1ccc(-n2nc(C(F)(F)F)cc2C(=O)NCc2ccccn2)s1`: in assay [1], the IC50 was determined as 3350 nM. On to `COc1ccccc1CNC(=O)c1cc(C(F)(F)F)nn1-c1cccc(CNC(=O)[C@H](C)N)c1`, for which the IC50 in the assay on T47D was > 10000 nM; in assay [1], 60 nM; with DU-145, 18000 nM; at Androgen receptor, > 10000 nM; on Estrogen receptor, > 10000 nM. Regarding `C[C@H](N)C(=O)NCc1ccc(-n2nc(C(F)(F)F)cc2C(=O)NCc2ccccc2)s1`, in assay [1], the IC50 stood at 230 nM. Same read-out and setting: then `Cc1ccccc1CNC(=O)c1cc(C(F)(F)F)nn1-c1csc(CNC(=O)[C@H](C)N)c1`, with 260 nM. As to `COc1ccccc1CNC(=O)c1cc(C(F)(F)F)nn1-c1csc(CNC(=O)[C@H](C)N)c1`, the half-maximal inhibitory concentration (IC50) with T47D is > 10000 nM; in assay [1], 60 nM; with DU-145, 18000 nM; in assay [2], > 100000 nM; on Androgen receptor it was > 10000 nM; on Estrogen receptor, > 10000 nM. In assay [4], the IC50 was > 100000 nM. In addition, the result in assay [3] was inactive. For `COc1ccccc1CNC(=O)c1cc(C(F)(F)F)nn1-c1cc(CNC(=O)[C@H](C)N)ccn1`, the IC50 in assay [1] was found to be 4200 nM. `Nc1ccccc1NC(=O)c1ccc(CNC(=O)OCc2cccnc2)cc1` [ENTINOSTAT]: the midpoint of inhibition in the assay on DU-145, the IC50, lay at 2000 nM. Molecule `CC/C(=C(\c1ccccc1)c1ccc(OCCN(C)C)cc1)c1ccccc1` [TAMOXIFEN] displayed a half-inhibitory concentration (IC50) in the assay on T47D of 1000 nM. With `COc1ccccc1CNC(=O)c1cc(C(F)(F)F)nn1-c1cccc2c1CN(CNC(=O)[C@H](C)N)C2`, the half-inhibitory concentration (IC50) in assay [1] was > 10000 nM.

With `COc1cccc(CNC(=O)c2cc(C(F)(F)F)nn2-c2csc(CNC(=O)[C@H](C)N)c2)c1`, the IC50 in assay [1] worked out at 370 nM. Consider `C[C@H](N)C(=O)NCc1ccc(-n2nc(C(F)(F)F)cc2C(=O)NCc2ccccc2F)s1`, for which, in assay [1], the half-inhibitory concentration (IC50) came out at 2310 nM. Turning to `COc1ccccc1CNC(=O)c1cc(C(F)(F)F)nn1-c1ccc(CNC(=O)[C@H](C)N)s1`, in assay [1], the IC50 was 300 nM. In the case of `COC(=O)c1ccccc1CNC(=O)c1cc(C(F)(F)F)nn1-c1csc(CNC(=O)[C@H](C)N)c1`, the IC50 in assay [1] stood at 770 nM.

For `COc1ccccc1CNC(=O)c1cc(C(F)(F)F)nn1-c1cccc2cc(CNC(=O)[C@H](C)N)oc12`, in assay [1], the 50% inhibitory concentration (IC50) was > 10000 nM. Take `COc1ccccc1CNC(=O)c1cc(C(F)(F)F)nn1-c1cccc(CNC(=O)[C@H](C)N)n1`: the IC50 in assay [1] is 3050 nM. On the same count and under the same terms, then `C[C@H](N)C(=O)NCc1ccc(-n2nc(C(F)(F)F)cc2C(=O)NCc2ccccc2C(F)(F)F)s1`, with 4480 nM; and `C[C@H](N)C(=O)NCc1cc(-n2nc(C(F)(F)F)cc2C(=O)NCc2ccccc2F)cs1`, with 790 nM. On the same count and under the same terms, then `C[C@H](N)C(=O)NCc1cc(-n2nc(C(F)(F)F)cc2C(=O)NCc2ccccc2)cs1`, with 220 nM.
